Data reported in ChEMBL document CHEMBL2093137, “WHO-TDR NTD Screening”.
≈ marks a conversion by molar mass, not a printed value.

Key:
[1] = WHO-TDR: Cytotoxicity; assay type: toxicity, cell-based; conditions: human, MRC5 cells
Brugia malayi [2] = test: (§1) WHO-TDR: Lymphatic Filariasis; assay type: functional; parameters: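 tested at 10 µM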
Method in brief: (§2)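 Percent inhibition and IC50 describe activity against Brugia malayi microfilariae in a whole-organism screen. The screen used previously published standard procedures with reference drugs as positive controls. Compounds came from a diverse Life Chemicals library of 10,000, filtered for drug-likeness and reactive groups.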

Brugia malayi [3] = test: as §1; assay type: functional; parameters: concentration or dose not given beside the values; method in brief: as §2; remark: listed apart in the source
Onchocerca lienalis = test: (§3) WHO-TDR: Onchocerciasis; assay type: functional; parameters: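 at 12.5 µM on microfilariae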
Method in brief: (§4)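 Onchocerca ochengi or Onchocerca lienalis, animal pathogens used as surrogates for the human parasite, were screened as whole microfilariae against a 10,000-compound diverse library from Life Chemicals. The reported measures of activity are percent inhibition and IC50.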

Schistosoma mansoni = test: WHO-TDR: Schistosomiasis; assay type: functional; parameters: concentration or dose not given beside the values
Method in brief: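 Larval and/or adult Schistosoma mansoni (Puerto Rican strain) were tested whole against 10,000 diverse compounds from Life Chemicals. The procedure was a previously published standard one, using a reference drug as positive control. Results are expressed as percent inhibition and IC50.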

Trypanosoma cruzi = test: WHO-TDR: Chagas disease; assay type: functional, organism-based, Homo sapiens; conditions: MRC5
Method in brief: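 Whole-organism screen of a 10,000-compound diverse library from Life Chemicals, filtered for drug-likeness and reactive groups, against intracellular amastigotes of Trypanosoma cruzi Tulahuen CL2 beta-galactosidase strain grown in MRC-5SV2 human lung fibroblast host cells. The assay followed previously published standard procedures, with a reference drug as positive control. Antiparasitic potency is reported as IC50.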

[4] = test system: Trypanosoma brucei brucei; test: WHO-TDR: Human African Trypanosomiasis (HAT); assay type: functional, organism-based; conditions: Squib-427
Method in brief: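 Bloodstream forms of the Trypanosoma brucei Squib 427 strain were tested in a whole-organism screen with a diverse library from Life Chemicals of 10,000 compounds. Before screening, the library was filtered for drug-likeness and for reactive groups. The assay used previously published standard procedures and included reference drugs as positive controls. Potency against the parasite is expressed as IC50.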

Leishmania infantum = test: WHO-TDR: Leishmaniasis; assay type: functional, organism-based, Mus musculus; conditions: Macrophage
Method in brief: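 Following previously published standard procedures, a whole-organism screen was run on Leishmania infantum MHOM/MA(BE)/67 amastigotes within murine peritoneal macrophages, with a reference drug as positive control. The 10,000 compounds tested formed a diverse Life Chemicals library filtered for drug-likeness and reactive groups. Potency against the parasite is reported as IC50.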

Plasmodium falciparum K1 = test: WHO-TDR: Malaria; assay type: functional, organism-based, Homo sapiens; conditions: Erythrocyte
Method in brief: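 Following previously published standard procedures, with a reference drug serving as positive control, compounds were tested on the Plasmodium falciparum K1 strain inside human red blood cells. The 10,000-compound diverse set came from Life Chemicals after filtering for drug-likeness and reactive groups. Potency against the parasite appears as IC50.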

Onchocerca ochengi = test: as §3; assay type: functional; parameters: concentration or dose not given beside the values; method in brief: as §4;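 further: at 12.5 µM on microfilariae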

SMILES	IC50 [4] [µg/mL]	IC50 (Leishmania infantum) [µg/mL]	IC50 (Plasmodium falciparum K1) [µg/mL]	IC50 [1] [µg/mL]	% Inhibition (Brugia malayi [2]) [%]	% Inhibition (Brugia malayi [3]) [%]	% Inhibition (Onchocerca lienalis) [%]	% Inhibition (Schistosoma mansoni) [%]	IC50 (Trypanosoma cruzi) [µg/mL]	% Inhibition (Onchocerca ochengi) [%]
CCCC(=O)Nc1nnc(-c2ccc(C)cc2)s1	> 7.84	> 7.84	> 7.84	> 7.84	100	0	0	0	> 7.84	–
CCOC(=O)c1c(NC(=O)c2cccc(C(F)(F)F)c2)sc2c1CCN(C)C2	0.341 (≈ 0.826 µM)	4.84 (≈ 11.7 µM)	> 13.5	> 13.5	0	33.33	0	0	4.8 (≈ 11.6 µM)	–
CCC(=O)c1c(NC(=O)c2ccc(C)cc2)sc2c1CCN(CC)C2	0.321 (≈ 0.9 µM)	2.32 (≈ 6.51 µM)	1.87 (≈ 5.24 µM)	> 11.8	33.33	33.33	0	0	0.479 (≈ 1.34 µM)	–
CC(C)N1CCc2c(sc(NC(=O)c3sc4ccccc4c3Cl)c2C(N)=O)C1	2.02 (≈ 4.65 µM)	0.457 (≈ 1.05 µM)	> 14.1	4.25 (≈ 9.8 µM)	0	33.33	0	0	0.552 (≈ 1.27 µM)	–
CCN1CCc2c(sc(NC(=O)c3ccccc3)c2-c2nc3ccccc3s2)C1	1.22 (≈ 2.91 µM)	4.43 (≈ 10.6 µM)	2.17 (≈ 5.17 µM)	3.75 (≈ 8.94 µM)	0	0	0	25	0.514 (≈ 1.23 µM)	–
CN1CCc2c(sc(NC(=O)C3COc4ccccc4O3)c2-c2nc3ccccc3s2)C1 (stereo not drawn)	0.48 (≈ 1.04 µM)	4.86 (≈ 10.5 µM)	3.38 (≈ 7.29 µM)	5.39 (≈ 11.6 µM)	66.67	33.33	0	0	2.48 (≈ 5.35 µM)	–
O=C(C1CC1)N1CCc2ccc(NS(=O)(=O)c3ccc4c(c3)CCCC4)cc21	3.85 (≈ 9.71 µM)	> 11.9	> 11.9	1.28 (≈ 3.24 µM)	0	0	–	0	0.829 (≈ 2.09 µM)	0
COc1ccc(CC(=O)NCCS(=O)(=O)N2CCN(c3ncccn3)CC2)cc1OC	> 13.5	0.437 (≈ 0.972 µM)	> 13.5	> 13.5	0	0	–	33.3	> 13.5	0

Now from value to molecule, other results behind:

IC50 [4] [µg/mL]	IC50 (Leishmania infantum) [µg/mL]	IC50 (Plasmodium falciparum K1) [µg/mL]	SMILES	IC50 [1] [µg/mL]	% Inhibition (Brugia malayi [2]) [%]	% Inhibition (Brugia malayi [3]) [%]	% Inhibition (Onchocerca lienalis) [%]	% Inhibition (Schistosoma mansoni) [%]	IC50 (Trypanosoma cruzi) [µg/mL]	% Inhibition (Onchocerca ochengi) [%]
1.95 (≈ 4.49 µM)	4.58 (≈ 10.5 µM)	> 14.1	CCOC(=O)c1c(NC(=O)c2sc3ccccc3c2Cl)sc2c1CCN(C)C2	3.6 (≈ 8.29 µM)	33.33	33.33	0	0	0.568 (≈ 1.31 µM)	–
4.6 (≈ 10.4 µM)	0.465 (≈ 1.05 µM)	3.35 (≈ 7.57 µM)	CC(C)N1CCc2c(sc(NC(=O)COc3ccc(Cl)cc3Cl)c2C(N)=O)C1	3.18 (≈ 7.19 µM)	0	33.33	20	0	0.595 (≈ 1.35 µM)	–
3.46 (≈ 8.8 µM)	4.24 (≈ 10.8 µM)	2.77 (≈ 7.04 µM)	CC(C)(C)c1ccc(-c2csc(NC(=O)c3ccc4ncsc4c3)n2)cc1	7.77 (≈ 19.7 µM)	0	50	33.3	0	0.891 (≈ 2.26 µM)	–
> 12.9	0.416 (≈ 0.971 µM)	> 12.9	O=C(C1CCCC1)N1CCc2ccc(NS(=O)(=O)c3ccc4c(c3)OCCO4)cc21	> 12.9	0	0	–	0	> 12.9	0
